This is an account of results in ChEMBL document CHEMBL1125869, “Calcium-independent phosphodiesterase inhibitors as putative antidepressants: [3-(bicycloalkyloxy)-4-methoxyphenyl]-2-imidazolidinones” (J Med Chem, 1991).

For assay [1], the target named is T1, Phosphodiesterase 4 (Rattus norvegicus, UniProt P14270+P14646+P14644+P54748). Nature of the assay: Inhibition of [3H]- rolipram binding to rat cerebral cortex membranes. It counts as cell membranes, Membrane. Summed up:
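Cerebral cortex membranes homogenized in ice-cold 50 mM Tris-HCl pH 8.0 with 1.2 mM MgCl2, spun at 30000g for 20 min at 4 °C, washed once and resuspended at 0.5 mg protein/mL. (±)-[3H]rolipram at 2 nM final, 30 min at 25 °C, triplicates per concentration. Nonspecific binding defined with Ro 20-1724 (10 μM). Filtration, then scintillation counting. IC50 taken from semilog plots over several log concentrations.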

Assay [2] is filed under the species Mus musculus. The assay can be described thus: Minimum effective peroral dose (MED) in mouse forced-swim test. It counts as functional. As to conditions: po, read-out: MED. Summed up: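 Mice dosed orally, with compound in vehicle at 1 mL/100 g. One hour later they were placed in water at 25 °C. After 2 min habituation, immobility was rated ten times at 30-s intervals and expressed as percent of control. At least four half-log-spaced doses were given, with nine mice per dose. MED was the lowest dose giving a statistically significant decrease in immobility.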

For assay [3], the target named is T1, Phosphodiesterase 4. Nature of the assay: Inhibition of calcium-independent Phosphodiesterase 4. It counts as protein assay. Summed up:
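Enzyme taken from the 105000g supernatant of female Sprague-Dawley rat cerebral cortex and separated from the calcium-dependent form on Sephadex G-200. Substrate was 1.0 μM [3H]cAMP in Tris-HCl pH 7.5/MgCl2, run in triplicate for 8 min at 37 °C and stopped by heat. [3H]5'-AMP was separated on boronate affinity gel and counted. IC50 came from semilog plots over three log concentrations in triplicate.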

Assay [4] deals with Mus musculus. Nature of the assay: Reversal of reserpine-induced hypothermia in mice by intraperitoneal dose. It counts as functional. Particulars: ip, read-out: MED. Summed up: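 Individually housed mice at 20 °C received reserpine 2 mg/kg sc 18 h before test. Rectal temperature was measured before and 1 h after dosing with test drug in 5% DMSO/5% Emulphor 620/90% saline. At least four half-log-spaced doses were given, with nine mice per dose. MED was the dose giving a statistically significant temperature increase.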

Broadly, the IC50 is the concentration that inhibits the measured activity by half. On to `COc1ccc(C2CNC(=O)N2C)cc1OC1CC2C3CCC(C3)C12` (stereo not given), for which the results for the half-inhibitory concentration (IC50) on Phosphodiesterase 4 [1] and on Phosphodiesterase 4 [3] were 100 nM and 3100 nM, respectively. In addition, the minimal effective dose in the assay listed under Mus musculus [2] was over 32 mg/kg.

For `COc1ccc(C2CNC(=O)N2C)cc1OC1CC2CCC1CC2` (stereo not given), the values for the IC50 at Phosphodiesterase 4 [1] and at Phosphodiesterase 4 [3] were 81 nM and 2500 nM, respectively. The minimal effective dose with Mus musculus [4] was over 3200 µg/kg.

As for `COc1ccc(C2CNC(=O)N2C)cc1OC1CC2C3CCC(C3)C2C1` (stereo not given), the half-inhibitory concentration (IC50) is over 100 nM on Phosphodiesterase 4 [1] and 1400 nM at Phosphodiesterase 4 [3]. Also, the minimal effective dose in the assay with Mus musculus [4] is 3200 µg/kg; in the assay filed under Mus musculus [2] it was over 32 mg/kg.

Regarding `COc1ccc(C2CNC(=O)N2C)cc1OC1CC2CCC(C2)C1` (stereo not given), the IC50 was over 100 nM on Phosphodiesterase 4 [1] and 2400 nM at Phosphodiesterase 4 [3]. Further, the results for the minimal effective dose in the assay on Mus musculus [4] and in the assay listed under Mus musculus [2] were over 3200 µg/kg and over 32 mg/kg, respectively.

Regarding `COc1ccc(C2CNC(=O)N2C)cc1O[C@H]1CC2CC1C1CCCC21` (stereo not given in full), the values for the minimal effective dose in the assay with Mus musculus [4] and in the assay listed under Mus musculus [2] were 320 µg/kg and 32 mg/kg, respectively.

With `COc1ccc(C2CNC(=O)N2C)cc1O[C@H]1CC2CCC1C2` (stereo not given in full), the minimal effective dose is 1000 µg/kg in the assay with Mus musculus [4] and over 32 mg/kg in the assay listed under Mus musculus [2].

For `COc1ccc(C2CNC(=O)N2C)cc1O[C@@H]1CC2CCC1C2` (stereo not given in full), the figures for the IC50 at Phosphodiesterase 4 [1] and at Phosphodiesterase 4 [3] were 2.6 nM and 220 nM, respectively. Moreover, the minimal effective dose in the assay with Mus musculus [4] came to 0.03 µg/kg; in the assay listed under Mus musculus [2] it was 1 mg/kg.

Turning to `COc1ccc(C2CNC(=O)N2C)cc1O[C@@H]1CC2CC1C1CCCC21` (stereo not given in full), the concentration for half-maximal inhibition (IC50) worked out at 10 nM at Phosphodiesterase 4 [1] and 490 nM at Phosphodiesterase 4 [3]. The minimal effective dose stood at 320 µg/kg in the assay with Mus musculus [4] and 10 mg/kg in the assay filed under Mus musculus [2].

Take `COc1ccc(C2CNC(=O)N2C)cc1O[C@@H]1CC2CC1c1ccccc12` (stereo not given in full): the IC50 is 21 nM at Phosphodiesterase 4 [1] and 290 nM at Phosphodiesterase 4 [3]. Moreover, the figures for the minimal effective dose with Mus musculus [4] and in the assay filed under Mus musculus [2] were 1000 µg/kg and over 32 mg/kg, respectively.

`COc1ccc(C2CNC(=O)N2C)cc1OC1C2CC3CC(C2)CC1C3` (stereo not given): the IC50 was over 100 nM on Phosphodiesterase 4 [1] and 11000 nM on Phosphodiesterase 4 [3]. In addition, the minimal effective dose is 3200 µg/kg in the assay on Mus musculus [4] and over 32 mg/kg in the assay listed under Mus musculus [2].

With `COc1ccc(C2CNC(=O)N2C)cc1OC1CC2C=CC1C2` (stereo not given), the half-inhibitory concentration (IC50) at Phosphodiesterase 4 [1] is 3.1 nM; on Phosphodiesterase 4 [3], 130 nM. Besides, the values for the minimal effective dose with Mus musculus [4] and in the assay listed under Mus musculus [2] were 100 µg/kg and 0.1 mg/kg, respectively.

For `COc1ccc(C2CNC(=O)C2)cc1OC1CCCC1` (stereo not given) [ROLIPRAM], the results for the minimal effective dose in the assay with Mus musculus [4] and in the assay filed under Mus musculus [2] were 0.1 µg/kg and 1.8 mg/kg, respectively.
